Reference: ChEMBL document CHEMBL4373735, “N-alkyl-hydroxybenzoyl anilide hydroxamates as dual inhibitors of HDAC and HSP90, downregulating IFN-γ induced PD-L1 expression” (Eur J Med Chem, 2020)
The source made the active and inactive calls. The rule behind the calls is not given here.

Legend:
NCI-H1975 [1] = assay: Induction of apoptosis in human NCI-H1975 cells assessed as activation of caspase 3 at 0.1 to 3 uM measured after 48 hrs immunoblot analysis; type: functional, cell-based
Method in brief: (§1)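 H1975 cells cultured with compound at the indicated concentrations for 48 h, then immunoblotted with the indicated antibodies. Lysis buffer was ice-cold RIPA-type with phosphatase and protease inhibitors, 30 min on ice. Proteins separated on 8-15% SDS-PAGE, transferred to PVDF, primary antibody overnight at 4°C, HRP secondary 1 h at room temperature, ECL detection.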

HCT-116 = assay: cells; type: functional; settings: Homo sapiens, HCT-116, 48 h
NCI-H1975 [2] = assay: cells; type: functional; settings: Homo sapiens, NCI-H1975, 48 h
Histone deacetylase = type: cell-based, Homo sapiens; settings: hela
[3] = target: Heat shock protein HSP 90-alpha (Homo sapiens, UniProt P07900); assay: Inhibition of FITC-geldanamycin binding to recombinant human full-length C-terminal His-tagged HSP90alpha expressed in Escherichia coli after 3 hrs by fluorescence polarization assay
Histone deacetylase 1 = Histone deacetylase 1 (Homo sapiens, UniProt Q13547); assay: Inhibition of recombinant full length human FLAG/His-tagged HDAC1 (1 to 482 residues) expressed in baculovirus infected insect cells using RHK-K(Ac)-AMC as substrate measured after 60 mins by fluorimetric assay
Histone deacetylase 1, sequence (Q13547 whole entry, the tested form may be a part, canonical isoform): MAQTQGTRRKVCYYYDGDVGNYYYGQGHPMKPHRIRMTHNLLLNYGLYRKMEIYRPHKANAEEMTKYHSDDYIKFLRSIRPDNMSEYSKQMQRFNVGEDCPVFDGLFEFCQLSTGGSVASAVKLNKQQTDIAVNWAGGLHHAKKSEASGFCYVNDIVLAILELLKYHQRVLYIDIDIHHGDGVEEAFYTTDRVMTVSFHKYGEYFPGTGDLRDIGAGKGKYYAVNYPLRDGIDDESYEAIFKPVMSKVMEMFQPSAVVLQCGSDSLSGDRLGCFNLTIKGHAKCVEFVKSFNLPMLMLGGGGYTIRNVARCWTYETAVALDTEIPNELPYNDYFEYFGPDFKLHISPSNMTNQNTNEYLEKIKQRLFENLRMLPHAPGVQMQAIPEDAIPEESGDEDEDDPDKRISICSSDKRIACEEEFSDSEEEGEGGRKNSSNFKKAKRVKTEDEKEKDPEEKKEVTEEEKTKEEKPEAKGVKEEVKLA
Method in brief: (§2)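 Isoform assays run by an outside contractor. […] Trichostatin A tested in parallel the same way as control.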

Histone deacetylase 2 = Histone deacetylase 2 (Homo sapiens, UniProt Q92769); assay: Inhibition of recombinant human GST-tagged HDAC2 (1 to 488 residues) expressed in baculovirus infected sf21 cells using RHK-K(Ac)-AMC as substrate after 60 mins by fluorimetry assay; method in brief: as §2
Histone deacetylase 2, sequence (Q92769 whole entry, the tested form may be a part): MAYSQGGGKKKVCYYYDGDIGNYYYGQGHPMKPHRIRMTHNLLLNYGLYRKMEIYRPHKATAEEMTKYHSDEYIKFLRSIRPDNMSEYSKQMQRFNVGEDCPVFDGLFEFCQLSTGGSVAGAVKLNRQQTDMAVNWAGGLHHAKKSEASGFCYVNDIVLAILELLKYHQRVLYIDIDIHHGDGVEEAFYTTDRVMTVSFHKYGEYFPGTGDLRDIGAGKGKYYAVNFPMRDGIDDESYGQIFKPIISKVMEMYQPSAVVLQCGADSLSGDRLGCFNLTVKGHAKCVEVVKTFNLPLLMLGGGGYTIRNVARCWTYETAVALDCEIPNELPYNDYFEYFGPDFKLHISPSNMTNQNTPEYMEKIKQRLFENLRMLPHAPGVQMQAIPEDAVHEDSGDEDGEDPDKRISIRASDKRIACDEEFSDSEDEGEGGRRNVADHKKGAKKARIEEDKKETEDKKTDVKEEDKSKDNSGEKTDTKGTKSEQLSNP

Histone deacetylase 3 = Histone deacetylase 3 (Homo sapiens, UniProt O15379); assay: Inhibition of human recombinant full length C-terminal His-tagged HDAC3 (1 to 428 residues) expressed in baculovirus infected insect cells using RHK-K(Ac)-AMC as substrate after 60 mins by fluorimetry analysis; method in brief: as §2
Histone deacetylase 3, sequence (O15379 whole entry, the tested form may be a part): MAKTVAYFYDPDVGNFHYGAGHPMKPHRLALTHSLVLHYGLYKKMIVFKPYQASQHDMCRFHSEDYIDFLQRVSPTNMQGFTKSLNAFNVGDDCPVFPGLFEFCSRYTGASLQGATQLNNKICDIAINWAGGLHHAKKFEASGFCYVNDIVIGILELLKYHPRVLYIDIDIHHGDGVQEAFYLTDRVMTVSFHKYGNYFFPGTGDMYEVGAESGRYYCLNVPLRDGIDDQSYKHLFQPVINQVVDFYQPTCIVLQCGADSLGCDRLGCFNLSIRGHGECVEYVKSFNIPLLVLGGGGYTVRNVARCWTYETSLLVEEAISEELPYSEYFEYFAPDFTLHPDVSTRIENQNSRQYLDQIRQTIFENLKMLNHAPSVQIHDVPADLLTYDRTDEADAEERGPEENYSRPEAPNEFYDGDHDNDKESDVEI

Histone deacetylase 5 = Histone deacetylase 5 (Homo sapiens, UniProt Q9UQL6); assay: Inhibition of recombinant human C-terminal His-fusion tagged HDAC5 (657 to 1123 residues) expressed in baculovirus infected insect cells using Boc-K(Ac)-AMC as substrate after 60 mins by fluorimetry analysis; method in brief: as §2
Histone deacetylase 5, sequence (Q9UQL6 whole entry, the tested form may be a part): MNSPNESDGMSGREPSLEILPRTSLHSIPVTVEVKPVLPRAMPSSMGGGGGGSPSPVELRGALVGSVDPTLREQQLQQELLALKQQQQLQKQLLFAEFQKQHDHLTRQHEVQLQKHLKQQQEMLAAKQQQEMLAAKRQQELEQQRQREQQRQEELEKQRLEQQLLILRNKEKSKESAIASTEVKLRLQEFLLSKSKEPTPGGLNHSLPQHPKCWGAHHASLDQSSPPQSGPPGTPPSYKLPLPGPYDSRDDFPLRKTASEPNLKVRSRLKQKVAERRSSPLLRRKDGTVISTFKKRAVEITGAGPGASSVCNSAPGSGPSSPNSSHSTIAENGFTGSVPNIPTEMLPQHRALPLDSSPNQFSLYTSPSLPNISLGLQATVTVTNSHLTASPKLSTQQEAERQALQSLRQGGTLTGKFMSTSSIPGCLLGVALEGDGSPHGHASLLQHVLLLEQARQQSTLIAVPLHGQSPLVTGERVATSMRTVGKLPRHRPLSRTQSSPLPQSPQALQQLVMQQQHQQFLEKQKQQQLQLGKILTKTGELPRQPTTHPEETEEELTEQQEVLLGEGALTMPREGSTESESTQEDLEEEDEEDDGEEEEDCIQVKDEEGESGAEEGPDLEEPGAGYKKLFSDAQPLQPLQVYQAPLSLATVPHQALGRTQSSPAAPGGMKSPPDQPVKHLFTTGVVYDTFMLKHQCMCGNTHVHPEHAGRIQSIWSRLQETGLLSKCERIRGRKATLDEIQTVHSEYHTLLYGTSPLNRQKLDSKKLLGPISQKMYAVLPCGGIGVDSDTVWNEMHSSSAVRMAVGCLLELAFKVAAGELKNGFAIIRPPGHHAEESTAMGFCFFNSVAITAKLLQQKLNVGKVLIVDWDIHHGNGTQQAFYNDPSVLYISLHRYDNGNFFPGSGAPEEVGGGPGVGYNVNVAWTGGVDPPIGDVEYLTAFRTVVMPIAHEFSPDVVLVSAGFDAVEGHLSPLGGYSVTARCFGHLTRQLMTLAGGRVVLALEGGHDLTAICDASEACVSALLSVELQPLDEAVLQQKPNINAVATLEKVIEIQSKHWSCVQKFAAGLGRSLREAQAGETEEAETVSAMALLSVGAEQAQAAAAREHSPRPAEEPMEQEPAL

[4] = target: Protein deacetylase HDAC6 (Homo sapiens, UniProt Q9UBN7); assay: Inhibition of recombinant human N-terminal GST-tagged HDAC6 (1 to 1125 residues) expressed in baculovirus infected insect cells using RHK-K(Ac)-AMC as substrate after 90 mins by fluorimetry analysis; method in brief: as §2
Histone deacetylase 9 = Histone deacetylase 9 (Homo sapiens, UniProt Q9UKV0); assay: Inhibition of human HDAC9 using (Boc-Lys(trifluoroacetyl)-AMC) as substrate by fluorescence assay; method in brief: as §2
Histone deacetylase 9, sequence (Q9UKV0 whole entry, the tested form may be a part): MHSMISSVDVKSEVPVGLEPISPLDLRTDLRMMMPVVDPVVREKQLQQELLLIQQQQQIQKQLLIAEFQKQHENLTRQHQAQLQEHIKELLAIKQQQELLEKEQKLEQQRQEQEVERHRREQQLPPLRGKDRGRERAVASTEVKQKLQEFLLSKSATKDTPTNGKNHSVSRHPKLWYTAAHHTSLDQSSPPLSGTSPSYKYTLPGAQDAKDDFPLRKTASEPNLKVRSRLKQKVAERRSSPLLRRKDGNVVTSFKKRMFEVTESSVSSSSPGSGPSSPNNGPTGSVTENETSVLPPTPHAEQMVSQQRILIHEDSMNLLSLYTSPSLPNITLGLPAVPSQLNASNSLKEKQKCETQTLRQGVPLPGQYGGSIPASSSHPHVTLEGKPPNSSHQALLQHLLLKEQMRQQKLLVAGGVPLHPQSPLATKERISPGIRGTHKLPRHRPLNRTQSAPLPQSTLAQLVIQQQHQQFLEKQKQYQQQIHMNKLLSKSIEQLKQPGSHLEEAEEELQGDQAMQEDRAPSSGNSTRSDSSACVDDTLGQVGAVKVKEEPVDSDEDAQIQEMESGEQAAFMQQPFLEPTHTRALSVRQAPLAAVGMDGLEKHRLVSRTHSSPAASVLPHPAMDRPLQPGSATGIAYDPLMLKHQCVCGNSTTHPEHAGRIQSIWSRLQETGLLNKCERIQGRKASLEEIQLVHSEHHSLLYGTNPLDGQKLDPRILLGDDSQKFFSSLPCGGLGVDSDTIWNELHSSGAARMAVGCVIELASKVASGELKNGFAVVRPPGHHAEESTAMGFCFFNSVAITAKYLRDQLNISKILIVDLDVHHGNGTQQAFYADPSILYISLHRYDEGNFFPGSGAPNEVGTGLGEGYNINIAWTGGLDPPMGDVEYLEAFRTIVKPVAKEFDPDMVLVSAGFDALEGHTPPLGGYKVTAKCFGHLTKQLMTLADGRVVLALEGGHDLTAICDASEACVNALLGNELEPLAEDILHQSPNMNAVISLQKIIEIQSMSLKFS

Histone deacetylase 11 = Histone deacetylase 11 (Homo sapiens, UniProt Q96DB2); assay: Inhibition of human recombinant N-terminal Streptavidin2-tagged HDAC11 (1 to 347 residues) expressed in baculovirus infected insect cells using Boc-Lys(TFA)-AMC as substrate after 60 mins by fluorescence assay; method in brief: as §2
Histone deacetylase 11, sequence (Q96DB2 whole entry, the tested form may be a part): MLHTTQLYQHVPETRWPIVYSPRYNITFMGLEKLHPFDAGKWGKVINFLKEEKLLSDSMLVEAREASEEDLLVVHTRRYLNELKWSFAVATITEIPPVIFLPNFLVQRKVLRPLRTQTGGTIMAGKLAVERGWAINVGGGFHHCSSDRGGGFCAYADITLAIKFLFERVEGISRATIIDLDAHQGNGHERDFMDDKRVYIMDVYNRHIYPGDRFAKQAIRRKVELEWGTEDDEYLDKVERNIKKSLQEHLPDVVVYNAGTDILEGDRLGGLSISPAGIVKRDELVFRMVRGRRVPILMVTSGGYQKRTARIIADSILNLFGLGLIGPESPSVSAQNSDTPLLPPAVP

[5] = target: NAD-dependent protein deacetylase sirtuin-1 (Homo sapiens, UniProt Q96EB6); assay: Inhibition of human recombinant N-terminal His-tagged SIRT1 (1 to 747 residues) expressed in Escherichia coli using Ac-RHK-K(Ac)-AMC as substrate after 30 mins in presence of NAD+ by fluorimetry analysis; method in brief: as §2
NAD-dependent protein deacetylase sirtuin-1, sequence (Q96EB6 whole entry, the tested form may be a part): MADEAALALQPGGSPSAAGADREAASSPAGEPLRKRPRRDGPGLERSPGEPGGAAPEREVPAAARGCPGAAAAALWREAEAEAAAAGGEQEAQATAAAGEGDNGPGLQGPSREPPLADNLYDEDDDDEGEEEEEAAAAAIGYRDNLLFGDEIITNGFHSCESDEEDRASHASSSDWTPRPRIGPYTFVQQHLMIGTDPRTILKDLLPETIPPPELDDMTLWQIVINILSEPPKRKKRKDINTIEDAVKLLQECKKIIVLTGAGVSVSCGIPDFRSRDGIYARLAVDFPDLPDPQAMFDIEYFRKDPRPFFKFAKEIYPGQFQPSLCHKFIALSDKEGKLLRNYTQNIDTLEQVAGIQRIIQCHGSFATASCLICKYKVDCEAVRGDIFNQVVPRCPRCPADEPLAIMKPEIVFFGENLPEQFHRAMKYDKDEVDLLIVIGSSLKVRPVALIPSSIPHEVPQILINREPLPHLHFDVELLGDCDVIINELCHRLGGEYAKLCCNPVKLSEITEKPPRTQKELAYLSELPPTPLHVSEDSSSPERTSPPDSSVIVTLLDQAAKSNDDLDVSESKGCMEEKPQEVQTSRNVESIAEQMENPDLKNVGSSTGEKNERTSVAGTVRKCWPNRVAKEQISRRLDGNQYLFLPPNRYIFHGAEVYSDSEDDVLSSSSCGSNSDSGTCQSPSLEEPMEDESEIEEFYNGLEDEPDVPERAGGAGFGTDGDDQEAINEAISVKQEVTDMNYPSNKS

[6] = target: T1, Heat shock protein HSP90 (Homo sapiens) (UniProt P07900+P08238); assay: Inhibition of HSP90 in human H1975 cells assessed as induction of HSP70 expression by Western blot analysis; type: cell-based
Method in brief: (§3)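 H1975 cells given DMSO or 0.1-3 μM compound for 24 h, or 1 μM for varying times. HSP70 and HSP90 client proteins detected by Western blot of whole-cell lysates, with GAPDH as internal control. Repeated in at least three independent experiments.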

[7] = target: T1, Heat shock protein HSP90 (Homo sapiens); assay: Inhibition of HSP90 in human H1975 cells assessed as downregulation of EGFR protein level by Western blot analysis; type: cell-based; method in brief: as §3
[8] = target: T1, Heat shock protein HSP90 (Homo sapiens); assay: Inhibition of HSP90 in human H1975 cells assessed as downregulation of Rb protein level by Western blot analysis; type: cell-based; method in brief: as §3
[9] = target: T2, Histone deacetylase (Homo sapiens) (UniProt Q13547+O15379+Q9UBN7+Q92769+Q9UQL6+Q8WUI4+Q9BY41+Q96DB2+P56524+Q9UKV0+Q969S8); assay: Inhibition of HDAC in human H1975 cells assessed as alpha tubulin acetylation after 24 hrs by Western blot analysis; type: cell-based
Method in brief: (§4)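 Whole-cell lysates from H1975 cells after 24 h culture with compound at the indicated concentrations. Acetylated α-tubulin and acetylated histone H3 detected by immunoblot: SDS-PAGE, PVDF transfer, primary antibody overnight at 4°C, HRP secondary, ECL. Repeated at least three times.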

[10] = target: T2, Histone deacetylase (Homo sapiens); assay: Inhibition of HDAC in human H1975 cells assessed as Histone H3 acetylation after 24 hrs by Western blot analysis; type: cell-based; method in brief: as §4
NCI-H1975 [11] = assay: Cell cycle arrest in human NCI-H1975 cells assessed as increase in accumulation at sub-G1 phase at 0.1 to 3 uM after 48 hrs by propidium iodide/RNase staining based FACScan flow cytometry analysis; type: functional
Method in brief: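 H1975 cells seeded at 2.5×10^5/well, left overnight, then exposed to DMSO or compound at several concentrations for 48 h. Washed in PBS, fixed in ice-cold 70% ethanol at -20 °C overnight, stained with propidium iodide 80 ug/ml plus 0.1% Triton X-100 and RNase A 100 ug/ml in PBS. DNA content read by FACScan.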

NCI-H1975 [12] = assay: Induction of apoptosis in human NCI-H1975 cells assessed as activation of caspase 9 at 0.1 to 3 uM measured after 48 hrs immunoblot analysis; type: functional, cell-based; method in brief: as §1
NCI-H1975 [13] = assay: Induction of apoptosis in human NCI-H1975 cells assessed as activation of PARP at 0.1 to 3 uM measured after 48 hrs immunoblot analysis; type: functional, cell-based; method in brief: as §1
NCI-H1975 [14] = assay: Induction of apoptosis in human NCI-H1975 cells assessed as activation of gamma H2AX at 0.1 to 3 uM measured after 48 hrs immunoblot analysis; type: functional, cell-based; method in brief: as §1
NCI-H1975 [15] = assay: Inhibition of PD-L1 cell surface expression in IFNgamma-stimulated human NCI-H1975 cells at 0.74 uM after 48 hrs by FITC staining based FACScan flow cytometry analysis; type: functional
Method in brief: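 Cells seeded at 3.2×10^5/well and treated with IFN-γ 20 ng/ml with or without compound for 48 h. Then 3×10^5 cells stained with mouse anti-PD-L1 5 µg/ml for 1 h, followed by FITC goat anti-mouse IgG for 1 h, in PBS/0.05% BSA. FITC mean fluorescence intensity measured by FACScan and expressed relative to untreated cells. Mean ± S.D. of three independent experiments.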

| SMILES | Activity (NCI-H1975 [1]) | GI50 (HCT-116) | GI50 (NCI-H1975 [2]) | IC50 (Histone deacetylase) | IC50 [3] | IC50 (Histone deacetylase 1) | IC50 (Histone deacetylase 2) | IC50 (Histone deacetylase 3) | IC50 (Histone deacetylase 5) | IC50 [4] | IC50 (Histone deacetylase 9) | IC50 (Histone deacetylase 11) | IC50 [5] | inhibition [6] | inhibition [7] | inhibition [8] | inhibition [9] | inhibition [10] | Activity (NCI-H1975 [11]) | Activity (NCI-H1975 [12]) | further results |
| --- | --- | --- | --- | --- | --- | --- | --- | --- | --- | --- | --- | --- | --- | --- | --- | --- | --- | --- | --- | --- | --- |
| CC(C)c1cc(C(=O)N(C)c2ccc(NC(=O)CCCCCCCC(=O)NO)cc2)c(O)cc1O | Active | 1.06 µM | 0.4 µM | 0.361 µM | 0.0772 µM | 6.06 µM | 4.91 µM | 1.44 µM | 5.41 µM | 0.316 µM | > 10 µM | 1.89 µM | > 10 µM | Active | Active | Active | Dose-dependent effect | Dose-dependent effect | Active | Active | Activity (NCI-H1975 [13]): Active; Activity (NCI-H1975 [14]): Active; inhibition (NCI-H1975 [15]): Active |
| CC(C)c1cc(C(=O)N(C)c2ccc(NC(=O)CCCCCCC(=O)NO)cc2)c(O)cc1O | Active | 0.83 µM | 0.69 µM | 0.195 µM | 0.153 µM | 1.31 µM | 1.19 µM | 2.06 µM | 7.86 µM | 0.04 µM | > 10 µM | 3.61 µM | > 10 µM | Active | Active | Active | Dose-dependent effect | Dose-dependent effect | Active | Active | Activity (NCI-H1975 [13]): Active; Activity (NCI-H1975 [14]): Active; inhibition (NCI-H1975 [15]): Active |
